# Data from ChEMBL document CHEMBL4024771, “Optimization of Orally Bioavailable Enhancer of Zeste Homolog 2 (EZH2) Inhibitors Using Ligand and Property-Based Design Strategies: Identification of Development Candidate …” (J Med Chem, 2018).
# Legend:
# KARPAS-422 = assay: Antiproliferative activity against human KARPAS422 cells after 72 hrs by resazurin assay; assay type: functional, cell-based
# [1] = Kinetic solubility of the compound; assay type: physicochemical; settings: for solubility kinetic: read-out: Kinetic_solubility
# [2] = Passive permeability in MDCK cells at 2 uM after 90 mins by LC-MS/MS analysis; assay type: ADME, cell-based, Canis lupus familiaris; settings: dog; for Papp at […], 2 µM: MDCK, read-out: permeability; for permeability: mdck, 2 µM
# Outline: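 Low-efflux MDCK cells (MDCK-LE) on 96-well inserts, used on day 4. Monodirectional transport of 2 μM drug in transport buffer with 0.1% DMSO at 37 °C. Donor and receiver sampled at 0 and 90 min for LC−MS/MS. Donor pH 6.5 and 7.4, receiver pH 7.4.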
# [3] = target: Histone-lysine N-methyltransferase EZH2 (Homo sapiens, UniProt Q15910); assay: Inhibition of EZH2 in human KARPAS422 cells assessed as reduction in H3K27me3 level after 72 hrs by ELISA
# [4] = Lipophilicity, log D of the compound at pH 7.4; settings: buffer
# [5] = target: Histone-lysine N-methyltransferase EZH2 (Homo sapiens, UniProt Q15910, Y641N); assay: Inhibition of EZH2 Y641N mutant (unknown origin) using oligonucleosomes as substrate after 60 mins in presence of [3H]SAM by scintillation counting analysis
# [6] = (§1) Intrinsic clearance in human liver microsomes assessed per mg protein at 1 uM preincubated for 10 mins followed by NADPH addition measured after 45 mins by LC-MS/MS analysis; assay type: ADME, microsome; settings: liver microsomes, read-out: CLH
# Outline: (§2)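 Test compound (1 μM) with pooled liver microsomes (0.8 mg/mL protein) in 100 mM potassium phosphate pH 7.4, 10 min preincubation, started with 2 mM NADPH, 45 min at 37 °C, in triplicate. Samples quenched with cold methanol containing buspirone internal standard, analysed by LC−MS/MS. CLint derived from t1/2 of parent loss (log-linear slope).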
# Liver = assay: as §1; assay type: ADME, microsome; settings: microsomes, 0.75 h, 1 µM; outline: as §2
# Histone-lysine N-methyltransferase EZH2 (Homo sapiens, UniProt Q15910, Y641N), sequence (Q15910 whole entry Y641N): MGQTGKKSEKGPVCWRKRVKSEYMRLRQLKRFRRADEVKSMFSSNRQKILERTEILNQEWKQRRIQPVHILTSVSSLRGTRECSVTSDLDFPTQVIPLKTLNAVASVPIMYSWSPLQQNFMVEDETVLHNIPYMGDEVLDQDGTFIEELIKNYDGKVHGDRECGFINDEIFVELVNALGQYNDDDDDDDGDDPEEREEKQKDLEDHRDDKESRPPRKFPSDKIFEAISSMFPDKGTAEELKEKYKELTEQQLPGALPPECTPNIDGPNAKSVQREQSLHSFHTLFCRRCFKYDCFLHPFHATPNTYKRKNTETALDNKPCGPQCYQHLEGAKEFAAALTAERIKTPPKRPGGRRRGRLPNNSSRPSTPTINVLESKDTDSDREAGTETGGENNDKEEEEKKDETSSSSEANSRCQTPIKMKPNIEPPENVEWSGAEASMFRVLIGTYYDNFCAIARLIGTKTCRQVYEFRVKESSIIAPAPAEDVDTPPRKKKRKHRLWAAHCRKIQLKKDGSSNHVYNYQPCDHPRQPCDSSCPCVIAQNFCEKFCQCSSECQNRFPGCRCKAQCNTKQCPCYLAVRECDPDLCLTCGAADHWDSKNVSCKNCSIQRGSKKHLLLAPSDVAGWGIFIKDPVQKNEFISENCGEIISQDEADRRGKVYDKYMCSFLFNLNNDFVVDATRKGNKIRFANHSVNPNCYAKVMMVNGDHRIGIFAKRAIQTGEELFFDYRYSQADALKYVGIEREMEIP
# Histone-lysine N-methyltransferase EZH2 (Homo sapiens, UniProt Q15910), sequence (Q15910 whole entry): as the sequence (Q15910 whole entry Y641N) above, with N641Y counted along it
"IC50 (KARPAS-422; Homo sapiens, KARPAS-422, 72 h)",solubility kinetic [1],"Papp at […], 2 µM [2]",IC50 [3],"logD ([4]; pH 7.4, logD)",Ki [5],microsomal CLint at 1 µM [6],IC50 (KARPAS-422; karpas-422),Kinetic_solubility [1],permeability [2],microsomal CLint (Liver),logD ([4]; pH 7.4),SMILES
0.108 µM,234 µM,7 nm/s,0.099 µM,1.4,0.0015 µM,< 8 µL/min/mg,,,,,,COc1cc(C)[nH]c(=O)c1CN1CCc2c(Cl)cc([C@H](O)C3COC3)c(Cl)c2C1=O
0.535 µM,576 µM,85 nm/s,1.02 µM,2.5,0.11 µM,43 µL/min/mg,,,,,,Cc1cc(C)c(CN2CCc3c(Cl)cc([C@@H](CO)[C@H]4CCCO4)c(Cl)c3C2=O)c(=O)[nH]1
0.027 µM,384 µM,110 nm/s,0.008 µM,2.7,0.00015 µM,70 µL/min/mg,,,,,,COc1cc(C)[nH]c(=O)c1CN1CCc2c(Cl)cc(-c3c(C)noc3C)c(Cl)c2C1=O
,49 µM,,,,,190 µL/min/mg,0.696 µM,,376 nm/s,,3.4,"COC(C)c1cc(Cl)c2c(c1Cl)C(=O)N(Cc1c(C)cc(C)[nH]c1=O)CC2 (single isomer, unassigned; (+))"
0.27 µM,44 µM,,0.065 µM,,0.008 µM,119 µL/min/mg,,,135 nm/s,,,"CCC(OC)c1cc(Cl)c2c(c1Cl)C(=O)N(Cc1c(C)cc(C)[nH]c1=O)CC2 (single isomer, unassigned; (-))"
,415 µM,,1.1 µM,,0.13 µM,136 µL/min/mg,0.175 µM,,184 nm/s,,,"COC(c1cc(Cl)c2c(c1Cl)C(=O)N(Cc1c(C)cc(C)[nH]c1=O)CC2)C1CCOC1 (single isomer, unassigned; (-))"
,,,1.46 µM,,0.31 µM,130 µL/min/mg,1.15 µM,57.2 µM,165 nm/s,,3.5,"COC(c1cc(Cl)c2c(c1Cl)C(=O)N(Cc1c(C)cc(C)[nH]c1=O)CC2)C1CCOCC1 (single isomer, unassigned; (-))"
,,,0.391 µM,,0.092 µM,75 µL/min/mg,0.269 µM,505 µM,82 nm/s,,2.4,"COc1cc(C)[nH]c(=O)c1CN1CCc2c(Cl)cc(C(OC)C3CCOC3)c(Cl)c2C1=O (single isomer, unassigned; form 2)"
,161 µM,53 nm/s,,,,,0.024 µM,,,52.5 µL/min/mg,,COC(c1cc(Cl)c2c(c1Cl)C(=O)N(Cc1c(C)cc(C)[nH]c1=O)CC2)C1CS(=O)(=O)C1 (stereo in doubt; (+)-19a)
,,,0.253 µM,,0.35 µM,168 µL/min/mg,0.559 µM,512 µM,48 nm/s,,2.2,COc1cc(C)[nH]c(=O)c1CN1CCc2c(Cl)cc(C(OC)C3(C)COC3)c(Cl)c2C1=O (stereo in doubt; (-)-24b)

# Continued, molecule first:
SMILES,"IC50 (KARPAS-422; Homo sapiens, KARPAS-422, 72 h)",solubility kinetic [1],"Papp at […], 2 µM [2]",IC50 [3],"logD ([4]; pH 7.4, logD)",Ki [5],microsomal CLint at 1 µM [6],IC50 (KARPAS-422; karpas-422),Kinetic_solubility [1],permeability [2],microsomal CLint (Liver),logD ([4]; pH 7.4)
COc1cc(C)[nH]c(=O)c1CN1CCc2c(Cl)cc([C@@H](OC)C3COC3)c(Cl)c2C1=O,0.467 µM,543 µM,68 nm/s,0.075 µM,1.6,0.016 µM,17 µL/min/mg,,,,,
Cc1cc(C)c(CN2CCc3c(Cl)cc([C@@H](CO)[C@@H]4CCOC4)c(Cl)c3C2=O)c(=O)[nH]1,3.95 µM,537 µM,30 nm/s,2.91 µM,2,1.26 µM,25.3 µL/min/mg,,,,,
Cc1cc(C)c(CN2CCc3c(Cl)cc([C@H](CO)[C@@H]4CCCO4)c(Cl)c3C2=O)c(=O)[nH]1,0.057 µM,400 µM,146 nm/s,0.041 µM,2.4,0.01 µM,37.6 µL/min/mg,,,,,
COc1cc(C)[nH]c(=O)c1CN1CCc2c(Cl)cc([C@@H](O)C3COC3)c(Cl)c2C1=O,10.6 µM,582 µM,12 nm/s,> 32 µM,1.3,1.5 µM,< 7 µL/min/mg,,,,,
Cc1cc(C)c(CN2CCc3c(Cl)cc([C@H](CO)[C@H]4CCOC4)c(Cl)c3C2=O)c(=O)[nH]1,0.015 µM,570 µM,29 nm/s,0.01 µM,2,0.00024 µM,21.3 µL/min/mg,,,,,
Cc1cc(C)c(CN2CCc3c(Cl)cc([C@@H](C)CO)c(Cl)c3C2=O)c(=O)[nH]1,1.5 µM,143 µM,150 nm/s,1.04 µM,2.5,0.26 µM,12.4 µL/min/mg,,,,,
Cc1cc(C)c(CN2CCc3c(Cl)cc([C@H](CO)[C@H]4CCCO4)c(Cl)c3C2=O)c(=O)[nH]1,0.063 µM,430 µM,41 nm/s,0.04 µM,2.1,0.008 µM,51.6 µL/min/mg,,,,,
Cc1cc(C)c(CN2CCc3c(Cl)cc([C@@H](CO)[C@@H]4CCCO4)c(Cl)c3C2=O)c(=O)[nH]1,1.22 µM,550 µM,43 nm/s,1.57 µM,2.1,0.135 µM,70.3 µL/min/mg,,,,,
"COC(c1cc(Cl)c2c(c1Cl)C(=O)N(Cc1c(C)cc(C)[nH]c1=O)CC2)C1CS(=O)(=O)C1 (single isomer, unassigned)",,,,,,,,4.83 µM,159 µM,61 nm/s,23 µL/min/mg,
"COC(c1cc(Cl)c2c(c1Cl)C(=O)N(Cc1c(C)cc(C)[nH]c1=O)CC2)C1CCOC1 (single isomer, unassigned; (+))",,,,0.047 µM,,0.0019 µM,,0.05 µM,439 µM,187 nm/s,128 µL/min/mg,
"COC(c1cc(Cl)c2c(c1Cl)C(=O)N(Cc1c(C)cc(C)[nH]c1=O)CC2)C1CCS(=O)(=O)CC1 (single isomer, unassigned; (-))",,,,,,,,0.97 µM,415 µM,57 nm/s,15 µL/min/mg,
"COC(c1cc(Cl)c2c(c1Cl)C(=O)N(Cc1c(C)cc(C)[nH]c1=O)CC2)C1CCN(C)CC1 (single isomer, unassigned; (-))",,,,1.13 µM,,0.26 µM,< 13.4 µL/min/mg,2.32 µM,499 µM,23 nm/s,,1.5
"COC(c1cc(Cl)c2c(c1Cl)C(=O)N(Cc1c(C)cc(C)[nH]c1=O)CC2)C1CCN(C(C)=O)CC1 (single isomer, unassigned; (-))",,,,,,,50.3 µL/min/mg,1.62 µM,498 µM,81 nm/s,,
"COc1cc(C)[nH]c(=O)c1CN1CCc2c(Cl)cc(C(OC)C3CCN(C(=O)CO)CC3)c(Cl)c2C1=O (single isomer, unassigned; (-))",,,,,,,,0.25 µM,453 µM,11 nm/s,12.6 µL/min/mg,
"COC(c1cc(Cl)c2c(c1Cl)C(=O)N(Cc1c(C)cc(C)[nH]c1=O)CC2)C1CCN(C2COC2)CC1 (single isomer, unassigned; (-))",,,,1.31 µM,,0.53 µM,78.3 µL/min/mg,2.26 µM,519 µM,79 nm/s,,2.8
"COC(c1cc(Cl)c2c(c1Cl)C(=O)N(Cc1c(C)cc(C)[nH]c1=O)CC2)C1CCN(C(=O)CO)CC1 (single isomer, unassigned; (-))",,,,0.749 µM,,0.07 µM,23 µL/min/mg,3.14 µM,513 µM,71 nm/s,,2.3
Cc1cc(C)c(CN2CCc3c(Cl)cc(C(CO)C4CCOC4)c(Cl)c3C2=O)c(=O)[nH]1 (stereo in doubt),,522 µM,,1.01 µM,,0.15 µM,20 µL/min/mg,1.04 µM,,27 nm/s,,
Cc1cc(C)c(CN2CCc3c(Cl)cc(C(CO)C4CCOCC4)c(Cl)c3C2=O)c(=O)[nH]1 (stereo in doubt; (+)-8b),,496 µM,,14.8 µM,,3.27 µM,34.7 µL/min/mg,4.4 µM,,29 nm/s,,
CCC(CO)c1cc(Cl)c2c(c1Cl)C(=O)N(Cc1c(C)cc(C)[nH]c1=O)CC2 (stereo in doubt; (-)-5b),,443 µM,,0.682 µM,,0.014 µM,67.6 µL/min/mg,0.502 µM,,109 nm/s,,2.9
Cc1cc(C)c(CN2CCc3c(Cl)cc(C(CO)c4ccon4)c(Cl)c3C2=O)c(=O)[nH]1 (stereo in doubt; (-)-21b),,,,,,,22.7 µL/min/mg,2.49 µM,481 µM,86 nm/s,,
